Results collected from several papers.
SCN1A: Sodium channel protein type 1 subunit alpha (SCN1A, Homo sapiens, UniProt P35498)

SMILES | target | read-out | action | technique | concentration | measurement | result
CCCN1C[C@H](CSC)C[C@@H]2c3cccc4[nH]cc(c34)C[C@H]21 | SCN1A | ion current | inhibitor | patch clamp | 30 µM | inhibition | 89.1%
C[C@@H]1CC2=C(CN1Cc1cccc(C#N)c1)C(=O)N(Cc1ccc(Br)cc1)C1=NCCN12 | ATP-dependent Clp protease proteolytic subunit, mitochondrial (CLPP, Homo sapiens, UniProt Q16740) | thermal stability | – | DSF | 670 µM | ΔTm | 17.7 °C
C=CC(=O)N1CCC(COCC(=O)N2CCN(c3nc(-c4cnc(N)nc4C(F)F)nc(N4CCOC[C@@H]4C)n3)CC2)CC1 | Receptor-interacting serine/threonine-protein kinase 2 (RIPK2, Homo sapiens, UniProt O43353) | binding | – | competition with immobilised ligand | 1 µM | remaining binding | 95%
Cc1cc([C@@H](C)Nc2ccccc2C(=O)O)c2nc(N3CCC(F)(F)CC3)c(C#N)c(=O)n2c1 | High affinity nerve growth factor receptor (NTRK1, Homo sapiens, UniProt P04629) | binding | – | competition with immobilised ligand | 10 µM | remaining binding | 97%
CNc1ncc2c(/C=C/C(=O)N3CCC(OC)CC3)nn(Cc3cccc(C(F)(F)F)c3)c2n1 | Cyclin-dependent kinase 5, with p35 (CDK5, Homo sapiens, UniProt Q00535) | enzyme activity | inhibitor | radiometric | 1 µM | remaining activity | 89%
Cc1nnc(SCC2=C(C(=O)O)N3C(=O)[C@@H](NC(=O)Cn4cnnn4)[C@H]3SC2)s1 | SCN1A | ion current | inhibitor | patch clamp | 30 µM | inhibition | 7.45%
C[C@H]1O[C@H](O[C@H]2[C@H](O)[C@@H](O)[C@@H](O[C@H]3[C@H](O)[C@@H](O)C(O)O[C@@H]3CO)O[C@@H]2CO)[C@H](O)[C@@H](O)[C@@H]1N[C@H]1C=C(CO)[C@@H](O)[C@H](O)[C@H]1O (stereo partly shown) | Alpha-glucosidase MAL12 (MAL12, Saccharomyces cerevisiae S288c, UniProt P53341) | enzyme activity | inhibitor | absorbance | 2000 µg/mL | inhibition | 91.2%
CC(=O)c1c(C)c2cnc(Nc3ccc(N4CCNCC4)cn3)nc2n(C2CCCC2)c1=O | Cyclin-dependent kinase 5, with p25 (CDK5, Homo sapiens, UniProt Q00535) | enzyme activity | inhibitor | ADP detection | 1 µM | activity vs control | 97%
COc1cc(-c2cncc3c2CN(C)Cc2cc(N4CCNCC4)ccc2-3)cc(OC)c1OC | Focal adhesion kinase 1 (PTK2, Homo sapiens, UniProt Q05397) | enzyme activity | inhibitor | – | 1 µM | remaining activity | 102%
CC(C)NCC(O)COc1cccc2ccccc12 (stereo not shown) | SCN1A | ion current | inhibitor | patch clamp | 10 µM | inhibition | 16.4%
